Reference: ChEMBL document CHEMBL4385599, “Neutral sphingomyelinase 2 inhibitors based on the 4-(1H-imidazol-2-yl)-2,6-dialkoxyphenol scaffold” (Eur J Med Chem, 2019)

Experiments:
[1] = Selectivity index, ratio of IC50 for horseradish peroxidase to IC50 for Inhibition of human recombinant nSMase expressed in HEK293 cells; format: cell-based
[2] = Ratio of drug level of test compound to drug level of DPTIP in CD-1 mouse plasma at 10 mg/kg, po measured after 2 hrs by UPLC and LC-MS/MS analysis; format: ADME, organism-based; settings: in vivo
In short: (§1)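 Male CD-1 mice (25–30 g), single oral gavage 10 mg/kg in 5% DMSO, 5% polysorbate 80, 90% saline; 3 mice per time point, sacrificed at 0.5 and 2 h. Cardiac blood into heparin, plasma by centrifugation; brains flash frozen. Acetonitrile extraction with losartan internal standard; quantified by UPLC–LC-MS/MS against calibration curves in naïve plasma/brain matrix.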

[3] = Metabolic stability in human liver microsomes assessed as parent compound remaining at 5 uM in presence of NADPH regenerating system measured after 1 hr by LC/MS/MS method; format: ADME, Microsome
Homo sapiens [4] = species on record: Homo sapiens; assay: Selectivity index, ratio of IC50 for choline oxidase (unknown origin) to IC50 for Inhibition of human recombinant nSMase expressed in HEK293 cells; format: cell-based
Homo sapiens [5] = species on record: Homo sapiens; assay: Selectivity index, ratio of IC50 for alkaline phosphatase (unknown origin) to IC50 for Inhibition of human recombinant nSMase expressed in HEK293 cells; format: cell-based
[6] = Ratio of drug level of test compound to drug level of DPTIP in CD-1 mouse plasma at 10 mg/kg, po measured after 0.5 hrs by UPLC and LC-MS/MS analysis; format: ADME, organism-based; settings: in vivo; in short: as §1
[7] = Metabolic stability in mouse liver microsomes assessed as parent compound remaining in presence of UDPGA at 5 uM measured after 1 hr by LC/MS/MS method; format: ADME, Microsome
In short: (§2)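 Glucuronidation: compound in 50 mM Tris-HCl pH 7.5 with microsomes 0.5 mg/mL, 8 mM MgCl2, 25 μg/mL alamethicin, preincubated at 37 °C; started with UDPGA 2 mM final, triplicate; 60 min; quenched with cold acetonitrile plus internal standard; parent remaining by LC/MS/MS; cofactor-free controls.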

[8] = Ratio of drug level in brain to plasma in CD-1 mouse at 10 mg/kg, po measured after 2 hrs by UPLC and LC-MS/MS analysis; format: ADME, organism-based; in short: as §1
[9] = Ratio of drug level of test compound to drug level of DPTIP in CD-1 mouse brain at 10 mg/kg, po measured after 2 hrs by UPLC and LC-MS/MS analysis; format: ADME, organism-based; settings: in vivo; in short: as §1
[10] = Metabolic stability in mouse liver microsomes assessed as parent compound remaining at 5 uM in presence of NADPH regenerating system measured after 1 hr by LC/MS/MS method; format: ADME, Microsome
[11] = Drug metabolism in CD-1 mouse assessed as (2S,3S,4S,5R,6S)-6-(4-(4,5-diisopropyl-1H-imidazol-2-yl)-2,6-dimethoxyphenoxy)-3,4,5-trihydroxytetrahydro-2H-pyran-2-carboxylic acid at 10 mg/kg, po measured after 2 hrs by UPLC and LC-MS/MS analysis; format: ADME, organism-based; settings: in vivo
[12] = Metabolic stability in human liver microsomes assessed as parent compound remaining in presence of UDPGA at 5 uM measured after 1 hr by LC/MS/MS method; format: ADME, Microsome; in short: as §2
[13] = molecular target: T1, Sphingomyelin phosphodiesterase 3 (Homo sapiens, UniProt Q9NY59); assay: Inhibition of human recombinant nSMase expressed in HEK293 cells using sphingomyelin as substrate by alkaline phosphatase, choline oxidase and horseradish peroxidase dependent H2O2 detection based fluorescence coupled assay
T1 sequence (Q9NY59 whole entry): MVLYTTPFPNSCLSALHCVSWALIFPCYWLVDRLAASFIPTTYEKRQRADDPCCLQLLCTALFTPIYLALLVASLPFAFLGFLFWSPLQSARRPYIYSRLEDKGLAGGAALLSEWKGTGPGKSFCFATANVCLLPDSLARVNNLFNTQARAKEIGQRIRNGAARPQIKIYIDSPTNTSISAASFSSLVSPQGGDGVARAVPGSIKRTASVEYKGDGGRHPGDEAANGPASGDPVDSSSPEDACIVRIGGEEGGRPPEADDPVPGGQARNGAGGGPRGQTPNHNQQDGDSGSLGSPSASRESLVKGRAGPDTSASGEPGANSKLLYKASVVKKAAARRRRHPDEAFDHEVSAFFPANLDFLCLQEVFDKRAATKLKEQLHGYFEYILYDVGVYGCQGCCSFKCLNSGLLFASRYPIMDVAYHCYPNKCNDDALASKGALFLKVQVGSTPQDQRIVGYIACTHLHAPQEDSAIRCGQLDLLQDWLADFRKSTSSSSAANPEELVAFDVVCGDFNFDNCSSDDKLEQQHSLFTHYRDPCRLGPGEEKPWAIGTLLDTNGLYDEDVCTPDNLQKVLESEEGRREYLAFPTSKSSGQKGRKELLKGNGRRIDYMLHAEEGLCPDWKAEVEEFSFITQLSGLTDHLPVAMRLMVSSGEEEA
In short: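 Fluorescence-based coupled assay with human recombinant nSMase2, alkaline phosphatase and choline oxidase; IC50 values are mean ± SD of at least three experiments.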

Ratio [2]: 6
Stability [3]: > 95%
Ratio [6]: 3
Stability [7]: 14%
BPR [8]: 9%
Ratio [9]: 3
Stability [10]: 82%
Drug metabolism [11]: Metabolite_Detected
Stability [12]: 32%
IC50 [13]: 90 nM
Structure (SMILES): COc1cc(-c2nc(C(C)C)c(C(C)C)[nH]2)cc(OC)c1O
Ratio IC50 [1]: > 5
Ratio IC50 (Homo sapiens [4]): > 5
Ratio IC50 (Homo sapiens [5]): > 5
